{"source": "paper PMC2857698", "about": "(Biochemistry, 2010)", "key": {"EH domain of EHD1": {"system": "EH domain of EHD1", "assay": "ITC of NPF peptides binding to EHD1 EH", "design": "species or system mouse", "conditions": "for Ka / TΔS / ΔG / ΔH / ΔS: 25 mM MOPS pH 7.0, 1 mM CaCl2", "outline": "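Mouse EHD1 EH domain (V437–E534) expressed as a GST fusion, purified on glutathione resin and thrombin-cleaved on beads. Protein and peptides were dialysed at 4°C against 25 mM MOPS pH 7.0, 1 mM CaCl2, with KCl varied where applicable. ITC was run at 20°C unless stated (5–25°C), with 50–200 μM protein in the cell and peptide titrant 10-fold higher. Single-site fit gave Ka, n and ΔH; ΔG = −RTlnKa, and TΔS came from ΔG = ΔH − TΔS.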"}, "Eps15 EH2": {"system": "Eps15 EH2", "assay": "ITC of Rsn5-NPF1 with Eps15 EH2", "type": "binding", "conditions": "protein concentration in the ITC cell increased to 0.5 mM"}}}
{"substance": "Ac-GPSLNPFDEED-NH2 [Rsn5-NPF1]", "values": [{"measurement": "fold higher affinity than Rfp2-NPF2", "setting": "EH domain of EHD1; ITC, EHD1 EH", "result": 100, "unit": "fold"}, {"measurement": "Ka", "setting": "EH domain of EHD1; ITC, 5.0 °C", "result": "2.03e+06", "unit": "M⁻¹"}, {"measurement": "TΔS", "setting": "EH domain of EHD1; ITC, 5.0 °C", "result": -0.9542, "unit": "kcal/mol"}, {"measurement": "ΔG", "setting": "EH domain of EHD1; ITC, 5.0 °C", "result": -8.02, "unit": "kcal/mol"}, {"measurement": "ΔH", "setting": "EH domain of EHD1; ITC, 5.0 °C", "result": -8.986, "unit": "kcal/mol"}, {"measurement": "ΔS", "setting": "EH domain of EHD1; ITC, 5.0 °C", "result": "−3.43", "unit": "cal mol^−1 K^−1"}, {"measurement": "Ka", "setting": "EH domain of EHD1; ITC, 10.0 °C", "result": "1.71e+06", "unit": "M⁻¹"}, {"measurement": "TΔS", "setting": "EH domain of EHD1; ITC, 10.0 °C", "result": -1.606, "unit": "kcal/mol"}, {"measurement": "ΔG", "setting": "EH domain of EHD1; ITC, 10.0 °C", "result": -8.068, "unit": "kcal/mol"}, {"measurement": "ΔH", "setting": "EH domain of EHD1; ITC, 10.0 °C", "result": -9.684, "unit": "kcal/mol"}, {"measurement": "ΔS", "setting": "EH domain of EHD1; ITC, 10.0 °C", "result": "−5.67", "unit": "cal mol^−1 K^−1"}, {"measurement": "Ka", "setting": "EH domain of EHD1; ITC, 15.0 °C", "result": "1.1e+06", "unit": "M⁻¹"}, {"measurement": "TΔS", "setting": "EH domain of EHD1; ITC, 15.0 °C", "result": -2.467, "unit": "kcal/mol"}, {"measurement": "ΔG", "setting": "EH domain of EHD1; ITC, 15.0 °C", "result": -7.958, "unit": "kcal/mol"}, {"measurement": "ΔH", "setting": "EH domain of EHD1; ITC, 15.0 °C", "result": -10.44, "unit": "kcal/mol"}, {"measurement": "ΔS", "setting": "EH domain of EHD1; ITC, 15.0 °C", "result": "−8.56", "unit": "cal mol^−1 K^−1"}, {"measurement": "Ka", "setting": "EH domain of EHD1; ITC, 20.0 °C", "result": 814000, "unit": "M⁻¹"}, {"measurement": "TΔS", "setting": "EH domain of EHD1; ITC, 20.0 °C", "result": -3.401, "unit": "kcal/mol"}, {"measurement": "ΔG", "setting": "EH domain of EHD1; ITC, 20.0 °C", "result": -7.921, "unit": "kcal/mol"}, {"measurement": "ΔH", "setting": "EH domain of EHD1; ITC, 20.0 °C", "result": -11.33, "unit": "kcal/mol"}, {"measurement": "ΔS", "setting": "EH domain of EHD1; ITC, 20.0 °C", "result": "−11.6", "unit": "cal mol^−1 K^−1"}, {"measurement": "Ka", "setting": "EH domain of EHD1; ITC, 20 °C, KCl 25.0 mM", "result": 302000, "unit": "M⁻¹"}, {"measurement": "TΔS", "setting": "EH domain of EHD1; ITC, 20 °C, KCl 25.0 mM", "result": -3.079, "unit": "kcal/mol"}, {"measurement": "ΔH", "setting": "EH domain of EHD1; ITC, 20 °C, KCl 25.0 mM", "result": -10.42, "unit": "kcal/mol"}, {"measurement": "ΔS", "setting": "EH domain of EHD1; ITC, 20 °C, KCl 25.0 mM", "result": "−10.5", "unit": "cal mol^−1 K^−1"}, {"measurement": "Ka", "setting": "EH domain of EHD1; ITC, 20 °C, KCl 50.0 mM", "result": 168000, "unit": "M⁻¹"}, {"measurement": "TΔS", "setting": "EH domain of EHD1; ITC, 20 °C, KCl 50.0 mM", "result": -3.401, "unit": "kcal/mol"}, {"measurement": "ΔG", "setting": "EH domain of EHD1; ITC, 20 °C, KCl 50.0 mM", "result": -7.002, "unit": "kcal/mol"}, {"measurement": "ΔH", "setting": "EH domain of EHD1; ITC, 20 °C, KCl 50.0 mM", "result": -10.42, "unit": "kcal/mol"}, {"measurement": "ΔS", "setting": "EH domain of EHD1; ITC, 20 °C, KCl 50.0 mM", "result": "−11.6", "unit": "cal mol^−1 K^−1"}, {"measurement": "Ka", "setting": "EH domain of EHD1; ITC, 20 °C, KCl 75.0 mM", "result": 115000, "unit": "M⁻¹"}, {"measurement": "TΔS", "setting": "EH domain of EHD1; ITC, 20 °C, KCl 75.0 mM", "result": -3.548, "unit": "kcal/mol"}, {"measurement": "ΔG", "setting": "EH domain of EHD1; ITC, 20 °C, KCl 75.0 mM", "result": -6.782, "unit": "kcal/mol"}, {"measurement": "ΔH", "setting": "EH domain of EHD1; ITC, 20 °C, KCl 75.0 mM", "result": -10.34, "unit": "kcal/mol"}, {"measurement": "ΔS", "setting": "EH domain of EHD1; ITC, 20 °C, KCl 75.0 mM", "result": "−12.1", "unit": "cal mol^−1 K^−1"}, {"measurement": "Ka", "setting": "EH domain of EHD1; ITC, 20 °C, KCl 100.0 mM", "result": 86500, "unit": "M⁻¹"}, {"measurement": "TΔS", "setting": "EH domain of EHD1; ITC, 20 °C, KCl 100.0 mM", "result": -4.251, "unit": "kcal/mol"}, {"measurement": "ΔG", "setting": "EH domain of EHD1; ITC, 20 °C, KCl 100.0 mM", "result": -6.616, "unit": "kcal/mol"}, {"measurement": "ΔH", "setting": "EH domain of EHD1; ITC, 20 °C, KCl 100.0 mM", "result": -10.88, "unit": "kcal/mol"}, {"measurement": "ΔS", "setting": "EH domain of EHD1; ITC, 20 °C, KCl 100.0 mM", "result": "−14.5", "unit": "cal mol^−1 K^−1"}, {"measurement": "Ka", "setting": "EH domain of EHD1; ITC, 20 °C, KCl 125.0 mM", "result": 65000, "unit": "M⁻¹"}, {"measurement": "TΔS", "setting": "EH domain of EHD1; ITC, 20 °C, KCl 125.0 mM", "result": -4.046, "unit": "kcal/mol"}, {"measurement": "ΔG", "setting": "EH domain of EHD1; ITC, 20 °C, KCl 125.0 mM", "result": -6.45, "unit": "kcal/mol"}, {"measurement": "ΔH", "setting": "EH domain of EHD1; ITC, 20 °C, KCl 125.0 mM", "result": -10.5, "unit": "kcal/mol"}, {"measurement": "ΔS", "setting": "EH domain of EHD1; ITC, 20 °C, KCl 125.0 mM", "result": "−13.8", "unit": "cal mol^−1 K^−1"}, {"measurement": "Ka", "setting": "EH domain of EHD1; ITC, 20 °C, KCl 150.0 mM", "result": 53000, "unit": "M⁻¹"}, {"measurement": "TΔS", "setting": "EH domain of EHD1; ITC, 20 °C, KCl 150.0 mM", "result": -4.163, "unit": "kcal/mol"}, {"measurement": "ΔG", "setting": "EH domain of EHD1; ITC, 20 °C, KCl 150.0 mM", "result": -6.331, "unit": "kcal/mol"}, {"measurement": "ΔH", "setting": "EH domain of EHD1; ITC, 20 °C, KCl 150.0 mM", "result": -10.5, "unit": "kcal/mol"}, {"measurement": "ΔS", "setting": "EH domain of EHD1; ITC, 20 °C, KCl 150.0 mM", "result": "−14.2", "unit": "cal mol^−1 K^−1"}, {"measurement": "Ka", "setting": "EH domain of EHD1; ITC, 20 °C, KCl 300.0 mM", "result": 24800, "unit": "M⁻¹"}, {"measurement": "TΔS", "setting": "EH domain of EHD1; ITC, 20 °C, KCl 300.0 mM", "result": -4.369, "unit": "kcal/mol"}, {"measurement": "ΔG", "setting": "EH domain of EHD1; ITC, 20 °C, KCl 300.0 mM", "result": -5.889, "unit": "kcal/mol"}, {"measurement": "ΔH", "setting": "EH domain of EHD1; ITC, 20 °C, KCl 300.0 mM", "result": -10.26, "unit": "kcal/mol"}, {"measurement": "ΔS", "setting": "EH domain of EHD1; ITC, 20 °C, KCl 300.0 mM", "result": "−14.9", "unit": "cal mol^−1 K^−1"}, {"measurement": "Ka", "setting": "EH domain of EHD1; ITC, 20 °C, KCl 450.0 mM", "result": 17800, "unit": "M⁻¹"}, {"measurement": "TΔS", "setting": "EH domain of EHD1; ITC, 20 °C, KCl 450.0 mM", "result": -4.721, "unit": "kcal/mol"}, {"measurement": "ΔG", "setting": "EH domain of EHD1; ITC, 20 °C, KCl 450.0 mM", "result": -5.696, "unit": "kcal/mol"}, {"measurement": "ΔH", "setting": "EH domain of EHD1; ITC, 20 °C, KCl 450.0 mM", "result": -10.43, "unit": "kcal/mol"}, {"measurement": "ΔS", "setting": "EH domain of EHD1; ITC, 20 °C, KCl 450.0 mM", "result": "−16.1", "unit": "cal mol^−1 K^−1"}, {"measurement": "Ka", "setting": "EH domain of EHD1; ITC, 25.0 °C", "result": 606000, "unit": "M⁻¹"}, {"measurement": "TΔS", "setting": "EH domain of EHD1; ITC, 25.0 °C", "result": -4.056, "unit": "kcal/mol"}, {"measurement": "ΔG", "setting": "EH domain of EHD1; ITC, 25.0 °C", "result": -7.881, "unit": "kcal/mol"}, {"measurement": "ΔH", "setting": "EH domain of EHD1; ITC, 25.0 °C", "result": -11.94, "unit": "kcal/mol"}, {"measurement": "ΔS", "setting": "EH domain of EHD1; ITC, 25.0 °C", "result": "−13.6", "unit": "cal mol^−1 K^−1"}, {"measurement": "non-electrostatic ΔG", "setting": "EH domain of EHD1; from (Ka)ne, 20°C", "result": -5.2, "unit": "kcal/mol"}, {"measurement": "ΔCp (change in heat capacity upon binding)", "setting": "EH domain of EHD1; from response of ΔH to temperature, 5 to 25°, ITC", "result": "−150", "unit": "cal mol^−1 K^−1"}, {"measurement": "interaction detected by ITC", "setting": "Eps15 EH2", "result": "unable to detect any interaction"}]}
